This passage reports ED50 results from ChEMBL document CHEMBL1124607, “Studies on antitumor agents. 8. Antitumor activities of O-alkyl derivatives of 2'-deoxy-5-(trifluoromethyl)uridine and 2'-deoxy-5-fluorouridine” (1989).

Bounds are passed on as bounds.

The species entered for this experiment is Mus musculus. Description: Antitumor activity against transplanted tumor sarcoma 180 expressed as effective dose. The class given is functional. Put shortly:
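Male ICR mice, five weeks old, implanted s.c. in the axilla with 5×10^6 sarcoma 180 cells. Starting 24 h after implant, compounds were given orally once daily for 7 consecutive days as a suspension in 0.5% CMC with 0.1% Tween 80. Seven mice per dose. Tumors were excised and weighed on day 10, and inhibition was taken from treated/control tumor weight.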
The molecule `O=c1[nH]c(=O)n([C@H]2C[C@H](O)[C@@H](CO)O2)cc1F` [FLOXURIDINE] returned an ED50 of 84 mg/kg/day.

In the case of `Cc1ccccc1COC[C@H]1O[C@@H](n2cc(C(F)(F)F)c(=O)[nH]c2=O)C[C@@H]1O`, the ED50 is > 40 mg/kg/day.

On to `O=c1nc(OCc2ccccc2)c(C(F)(F)F)cn1[C@H]1C[C@H](O)[C@@H](CO)O1`, for which the ED50 is > 40 mg/kg/day.

Turning to `O=c1[nH]c(=O)n([C@H]2C[C@H](OCc3ccc(Cl)cc3)[C@@H](CO)O2)cc1C(F)(F)F`, the ED50 was < 10 mg/kg/day.

The molecule `O=C(c1ccccc1)n1c(=O)c(C(F)(F)F)cn([C@H]2C[C@H](OCc3ccccc3)[C@@H](CO)O2)c1=O` had an ED50 of 26 mg/kg/day.

Regarding `Cc1cccc(CO[C@H]2C[C@H](n3cc(C(F)(F)F)c(=O)[nH]c3=O)O[C@@H]2CO)c1`, the ED50 amounted to 36 mg/kg/day.

Consider `O=c1c(C(F)(F)F)cn([C@H]2C[C@H](O)[C@@H](CO)O2)c(=O)n1Cc1ccccc1`, for which the 50% effective dose (ED50) is > 40 mg/kg/day.

With `CCOC[C@H]1O[C@@H](n2cc(C(F)(F)F)c(=O)n(C(=O)c3ccccc3)c2=O)C[C@@H]1O`, it took a dose of 23 mg/kg/day to reach the 50% effect level (ED50).

Take `Cc1cccc(COC[C@H]2O[C@@H](n3cc(C(F)(F)F)c(=O)[nH]c3=O)C[C@@H]2O)c1`: the ED50 was determined as 28 mg/kg/day.

Turning to `CCO[C@H]1C[C@H](n2cc(F)c(=O)[nH]c2=O)O[C@@H]1CO`, the median effective dose (ED50) was > 40 mg/kg/day.

Molecule `O=c1[nH]c(=O)n([C@H]2C[C@H](OCc3ccccc3)[C@@H](CO)O2)cc1F` showed an ED50 of 12 mg/kg/day.

In turn, `O=C(c1ccccc1)n1c(=O)c(C(F)(F)F)cn([C@H]2C[C@H](O)[C@@H](COCc3ccccc3)O2)c1=O` yielded an ED50 of 26 mg/kg/day.

With `O=c1[nH]c(=O)n([C@H]2C[C@H](O)[C@@H](CO)O2)cc1C(F)(F)F` [TRIFLURIDINE], the ED50 is 63 mg/kg/day.

Regarding `O=c1[nH]c(=O)n([C@H]2C[C@H](O)[C@@H](COCc3ccccc3)O2)cc1F`, the ED50 turned out to be 16 mg/kg/day.

Regarding `CCOC[C@H]1O[C@@H](n2cc(F)c(=O)[nH]c2=O)C[C@@H]1O`, the ED50 was determined as 39 mg/kg/day.

Take `CCOC[C@H]1O[C@@H](n2cc(C(F)(F)F)c(=O)[nH]c2=O)C[C@@H]1OCC`: the 50% effect level (ED50) was put at a dose of 25 mg/kg/day.

Regarding `O=c1[nH]c(=O)n([C@H]2C[C@H](O)[C@@H](COCc3ccccc3)O2)cc1C(F)(F)F`, the 50% effective dose (ED50) is 15 mg/kg/day.

In the case of `CCOC[C@H]1O[C@@H](n2cc(C(F)(F)F)c(=O)[nH]c2=O)C[C@@H]1O`, the ED50 worked out at 14 mg/kg/day.

Turning to `COc1ccc(CO[C@H]2C[C@H](n3cc(C(F)(F)F)c(=O)[nH]c3=O)O[C@@H]2CO)cc1`, the ED50 was > 40 mg/kg/day.

Molecule `O=c1[nH]c(=O)n([C@H]2C[C@H](O)[C@@H](COCc3ccc(Cl)cc3)O2)cc1C(F)(F)F` showed an ED50 of 14 mg/kg/day.

For `COc1ccc(COC[C@H]2O[C@@H](n3cc(C(F)(F)F)c(=O)[nH]c3=O)C[C@@H]2O)cc1`, the ED50 is > 40 mg/kg/day.

`O=c1[nH]c(=O)n([C@H]2C[C@H](OCc3ccccc3)[C@@H](CO)O2)cc1C(F)(F)F` returned an ED50 of 13 mg/kg/day.

The molecule `CCO[C@H]1C[C@H](n2cc(C(F)(F)F)c(=O)n(C(=O)c3ccccc3)c2=O)O[C@@H]1CO` registered an ED50 of 37 mg/kg/day.

The molecule `CCO[C@H]1C[C@H](n2cc(C(F)(F)F)c(=O)[nH]c2=O)O[C@@H]1CO` returned an ED50 of 15 mg/kg/day.

Turning to `Cc1ccccc1CO[C@H]1C[C@H](n2cc(C(F)(F)F)c(=O)[nH]c2=O)O[C@@H]1CO`, it took a dose of 40 mg/kg/day to reach the 50% effect level (ED50).

In the case of `O=c1[nH]c(=O)n([C@H]2C[C@H](OCc3ccccc3)[C@@H](COCc3ccccc3)O2)cc1C(F)(F)F`, the ED50 is > 40 mg/kg/day.

Usually ED50 stands for the dose that gives a 50% effect, or the effect in half of the subjects.
